Bioassay records as filed in PubChem.
Fibroblast inh – blocks proliferation of human lung fibroblasts | LL 47 human lung fibroblast viability, ATP luminescence; active compounds read low | viability, % at 10 µM | actives 1.1% (n = 85,000) | AID 719;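 active means viability at or below 50% in the single dose screen; inactive means viability above 50%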;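 further: compound exposure lasted 72 h before the ATP readout; 100% = median luminescence of untreated cell-only wells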
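Material: Human LL 47 lung fibroblast cells | Input: 1,150 cells/well | Buffer or medium: IMEM plus 15% FBS | Compound dosing: 0.1% DMSO in all compound wells | Times: Overnight cell rest, 72 h compound treatment at 37 °C | Signal: CellTiter-Glo luminescence measuring cellular ATP | Measure: % viability versus median cells-only luminescence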
tolC growth inh – growth inhibitors of E. coli BW25113 tolC mutant; OD615; growth inhibition, % at 10 µM (by protocol); actives 2.2% (n = 65,000); AID 573;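 active means growth inhibition at or above a cutoff equal to the mean over every tested compound plus 3 SD, cut at about 60% in these data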;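 further: growth measured after 20 h incubation at 37 °C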
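Doses: one dose of 10 µM final / Material: E. coli BW25113 ΔtolC::kan, tolC deletion mutant strain / Buffer or medium: LB with kanamycin 50 µg/mL / Evaluation: percent growth inhibition / Detection: optical density read at 615 nm / Incubation: 37 °C, 20 h exposure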
HUVEC inhibit – blocks proliferation of human endothelial cells | viability, % at 10 µM (by protocol) | HUVEC proliferation, CellTiter-Glo luminescence, 72 h; active compounds read low | actives 1.1% (n = 86,000) | AID 648;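 active means viability at or below 30%; inactive means viability above 30%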;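 further: 100% = median luminescence of DMSO-only cell control wells on each plate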
Jurkat viability – cytotoxicity toward Jurkat cells. Jurkat E6.1 viability, ATP luminescence, 48 h. inhibition, % at 4 µM. actives 1.2% (n = 56,000);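 active means inhibition above the mean inhibition of all tested compounds plus 3 SD, cut at about 28% in these data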
H69AR growth 86K – blocks growth of human H69AR lung tumor cells | H69AR lung tumor viability, ATP luminescence, 72 h; active compounds read low | viability, % at 10 µM | actives 6% (n = 85,000);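 active means viability at or below 40%; inactive means viability above 40%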;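 further: multidrug resistant small cell line overexpressing MRP-1 efflux transporter; 100% = mean luminescence of untreated control wells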
E coli WT exp – E. coli BW25113 growth inhibition, expanded screen; OD600 absorbance; growth inhibition, % at 100 µM; actives 0.15% (n = 98,000);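 active means growth inhibition above about 50% at one test dose, limit read from the data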;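 further: growth measured after 20 h incubation at 37 °C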
An asterisk follows results filed as active; . = not tested or not shown. A selection: hits, their analogues and other compounds. The true share with any hit is near 6.4%.

SMILES	Fibroblast inh	tolC growth inh	HUVEC inhibit	Jurkat viability	H69AR growth 86K	E coli WT exp
O=C(CN1CCCC1)Nc1ccc(-c2nc3cc(NC(=O)CN4CCCC4)ccc3o2)cc1	23.4*	11.0	65.0	2.4	47.4	11.0
CCOc1cc(C#N)c(NC(=O)c2cccnc2)cc1OCC	.	-22.2	.	72.0*	.	-3.0
Cn1c(-c2ccc(C=O)s2)nc2c3ccccc3c3ccccc3c21	88.8	.	60.1	.	17.7*	-7.0
O=C(c1cn(CC(=O)N2CCCCC2)c2ccccc12)C1CC1	104.3	-8.8	95.3	-3.8	73.9	5.0
CCOc1ccc(Nc2oc(-c3ccc(Cl)cc3)nc2C#N)cc1	42.3*	.	81.6	.	32.5*	-8.0
Cc1noc(C)c1S(=O)(=O)N1CCC(C(=O)N2CCN(c3ccc(Cl)cc3)CC2)CC1	92.5	1.3	89.5	.	70.0	-3.0
COc1cc2c(cc1O)CCN(C(=O)c1ccco1)C2C (configuration not stated)	92.1	.	82.5	.	97.2	2.0
O=C(CCCn1c(=S)[nH]c2ccc(Br)cc2c1=O)N1CCN(c2ccccn2)CC1	100.3	19.3	61.7	.	56.8	-13.0
COC(=O)CNc1nc(-c2cccnc2)nc2ccccc12	97.3	18.6	88.5	.	81.4	1.0
O=C(Oc1ccccc1)c1cccc2cccnc12	35.6*	-10.2	86.7	0.7	0.8*	21.0
O=C(c1ccccc1)c1nn(-c2ccccc2)c(=O)cc1C(F)(F)F	.	.	.	.	.	9.0
c1ccc(-n2nnnc2NC2CCCCC2)cc1	.	.	.	.	.	3.0
CC(C)CNC(=O)c1cccc(Cn2cc(Cl)cn2)c1	99.4	3.0	90.2	-6.4	88.1	6.0
Cc1ccc(C(C)C)c(OCc2nnc(SCC(=O)Nc3ncc(C)s3)n2C)c1	77.8	-16.0	91.2	0.7	9.8*	-4.0
Cc1ccc(Cl)cc1N1CCN(C(=O)c2ccc(NS(=O)(=O)c3c(C)noc3C)cc2)CC1	.	70.8*	.	1.7	.	-19.0
COc1cc2c(C(=O)NCc3ccc4c(c3)OCO4)cn(CC(C)C)c(=O)c2cc1OC	42.2*	-9.3	67.8	-5.3	84.8	-5.0
Cc1ccc(C2=Nc3ccccc3NC(C)(c3ccc(C)o3)C2)o1 (configuration not stated)	86.3	25.8	84.9	-5.2	37.5*	9.0
O=C(c1c(O)c2ccccc2oc1=O)C1CCCCC1	89.6	.	82.9	.	54.3	-5.0
COc1cccc(-c2cc(C(=O)Nc3cccc(O)c3)no2)c1	.	-15.8	.	48.6*	.	-7.0
Cc1ccccc1NC(=O)C1CCC(C)(C(=O)O)C1(C)C (configuration not stated)	106.2	-23.7	98.5	4.2	92.3	-14.0
O=C(NCc1ccc2c(c1)OCO2)c1ccc(=O)[nH]c1	103.6	.	92.0	.	103.8	6.0
CCCCc1cc(=O)oc2cc(OCC(=O)N3CCc4ccccc43)ccc12	104.2	.	55.4	.	28.8*	-17.0
Cc1ccc(N2CCN(C(=O)c3ccccc3Br)CC2)c(C)c1	99.8	40.3	97.4	-0.4	94.1	-2.0
CCCN(CC1CC1)S(=O)(=O)c1ccc(-n2cnnn2)c(OC)c1	99.1	.	94.8	.	73.0	-6.0
CCCCOC(=O)Nc1ccc(C(=O)OCCC)cc1	96.5	67.3*	93.3	-1.6	92.3	5.0
SMILES	Fibroblast inh	tolC growth inh	HUVEC inhibit	Jurkat viability	H69AR growth 86K	E coli WT exp
Cn1c(=N)n(CC(O)c2cccc3ccccc23)c2ccccc21 (configuration not stated)	84.0	14.7	88.4	6.6	26.5*	9.0
Cc1csc2ncc(C(=O)NC(C)c3ccccc3)c(=O)n12 (configuration not stated)	.	12.7	.	-9.4	.	1.0
CC(=O)Oc1ccc(OC(C)=O)c(SCCCCCN2CCOCC2)c1	.	.	.	.	.	-1.0
Cc1ccc(S(=O)(=O)n2nc(C)cc2C)cc1	97.0	.	79.9	.	88.7	-6.0
COc1cc2c(C(=O)Nc3ccc4c(c3)OCO4)cn(CC(C)C)c(=O)c2cc1OC	99.5	-8.1	91.3	.	92.5	-1.0
CCC(Sc1nc2cc(OC)c(OC)cc2c(=O)n1Cc1ccco1)C(=O)NCCOC (configuration not stated)	97.5	.	90.0	.	65.5	-1.0
O=C(Nc1ccccc1N1CCOCC1)c1cc(-c2ccco2)nc2ccccc12	93.5	.	71.2	.	5.8*	0.0
COc1ccc(CCN(C(=O)c2cccc(F)c2)C2CC(=O)N(c3ccc(OC)cc3)C2=O)cc1 (configuration not stated)	.	.	.	.	.	-9.0
CCCCN(C)C/C(O)=C(\C#N)c1nc(-c2ccccc2)cs1	96.0	.	82.5	.	38.7*	0.0
